According to ChEMBL document CHEMBL3739352, “Anticonvulsant activity, crystal structures, and preliminary safety evaluation of N-trans-cinnamoyl derivatives of selected (un)modified aminoalkanols” (Eur J Med Chem, 2016):
The source made the active and inactive calls. The calls are words filed in the database; no cut-off is given here.

What was measured:
Mus musculus [1] = assay: Neurotoxicity in albino Carworth Farms No.1 mouse at 300 mg/kg, ip after 0.5 hrs by rotarod test; format: toxicity, organism-based; conditions: in vivo
In short: (§1)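 Mice (albino Carworth Farms No.1) were dosed i.p. at 30, 100 or 300 mg/kg in 0.5% methylcellulose. They were tested 0.5 and 4 h later on a 1-inch knurled rod rotating at 6 rpm. Neurotoxicity was scored if a mouse could not stay on the rod for at least 1 min in each of three trials. Results are given as animals toxic/animals tested, with deaths noted.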

Mus musculus [2] = assay: Neurotoxicity in albino Carworth Farms No.1 mouse at 100 mg/kg, ip after 0.5 hrs by rotarod test; format: toxicity, organism-based; conditions: in vivo; in short: as §1
Mus musculus [3] = assay: Anticonvulsant activity in albino Carworth Farms No.1 mouse assessed as protection against subcutaneous dosed pentetrazol-induced seizures at 300 mg/kg, ip after 4 hrs; format: functional, organism-based
In short: (§2)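 Mouse i.p. screen in Carworth Farms No.1 albino mice at 30, 100 or 300 mg/kg in 0.5% methylcellulose. Testing was at 0.5 and 4 h after injection, by maximal electroshock or by subcutaneous pentetrazol challenge. Scoring was number protected / number used.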

Mus musculus [4] = assay: Neurotoxicity in albino Carworth Farms No.1 mouse at 30 mg/kg, ip after 0.5 hrs by rotarod test; format: toxicity, organism-based; conditions: in vivo; in short: as §1
Mus musculus [5] = assay: Anticonvulsant activity in albino Carworth Farms No.1 mouse assessed as protection against subcutaneous dosed pentetrazol-induced seizures at 300 mg/kg, ip after 0.5 hrs; format: functional, organism-based; in short: as §2
Mus musculus [6] = assay: Anticonvulsant activity in albino Carworth Farms No.1 mouse assessed as protection against subcutaneous dosed pentetrazol-induced seizures at 100 mg/kg, ip after 4 hrs; format: functional, organism-based; in short: as §2
Mus musculus [7] = assay: Anticonvulsant activity in albino Carworth Farms No.1 mouse assessed as protection against subcutaneous dosed pentetrazol-induced seizures at 100 mg/kg, ip after 0.5 hrs; format: functional, organism-based; in short: as §2
Mus musculus [8] = assay: Anticonvulsant activity in albino Carworth Farms No.1 mouse assessed as protection against subcutaneous dosed pentetrazol-induced seizures at 30 mg/kg, ip after 4 hrs; format: functional, organism-based; in short: as §2
Mus musculus [9] = assay: Anticonvulsant activity in albino Carworth Farms No.1 mouse assessed as protection against subcutaneous dosed pentetrazol-induced seizures at 30 mg/kg, ip after 0.5 hrs; format: functional, organism-based; in short: as §2
Mus musculus [10] = assay: Anticonvulsant activity in albino Carworth Farms No.1 mouse assessed as protection against maximal electroshock-induced seizures at 300 mg/kg, ip after 4 hrs; format: functional, organism-based; in short: as §2
Mus musculus [11] = assay: Anticonvulsant activity in albino Carworth Farms No.1 mouse assessed as protection against maximal electroshock-induced seizures at 300 mg/kg, ip after 0.5 hrs; format: functional, organism-based; in short: as §2
Mus musculus [12] = assay: Anticonvulsant activity in albino Carworth Farms No.1 mouse assessed as protection against maximal electroshock-induced seizures at 100 mg/kg, ip after 4 hrs; format: functional, organism-based; in short: as §2
Mus musculus [13] = assay: Anticonvulsant activity in albino Carworth Farms No.1 mouse assessed as protection against maximal electroshock-induced seizures at 100 mg/kg, ip after 0.5 hrs; format: functional, organism-based; in short: as §2
Mus musculus [14] = assay: Anticonvulsant activity in albino Carworth Farms No.1 mouse assessed as protection against maximal electroshock-induced seizures at 30 mg/kg, ip after 0.5 hrs; format: functional, organism-based; in short: as §2
Mus musculus [15] = assay: Anticonvulsant activity in albino Carworth Farms No.1 mouse assessed as protection against maximal electroshock-induced seizures at 30 mg/kg, ip after 4 hrs; format: functional, organism-based; in short: as §2
Mus musculus [16] = assay: Neurotoxicity in albino Carworth Farms No.1 mouse at 30 mg/kg, ip after 4 hrs by rotarod test; format: toxicity, organism-based; conditions: in vivo; in short: as §1
Mus musculus [17] = assay: Neurotoxicity in albino Carworth Farms No.1 mouse at 100 mg/kg, ip after 4 hrs by rotarod test; format: toxicity, organism-based; conditions: in vivo; in short: as §1
Mus musculus [18] = assay: Neurotoxicity in albino Carworth Farms No.1 mouse at 300 mg/kg, ip after 4 hrs by rotarod test; format: toxicity, organism-based; conditions: in vivo; in short: as §1
[19] = Lipophilicity of the compound using 95% methanol in water at 1 mg/ml by RT-TLC analysis; format: physicochemical; conditions: buffer
In short: (§3)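 Reversed-phase TLC with a methanol–water mobile phase at the stated methanol content (v/v). Compounds were spotted from 1 mg/mL methanol solutions after 1 h chamber saturation and located under UV light. Rf was measured and RM = log(1/Rf − 1) calculated.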

[20] = Lipophilicity of the compound using 90% methanol in water at 1 mg/ml by RT-TLC analysis; format: physicochemical; conditions: buffer; in short: as §3
[21] = Lipophilicity of the compound using 85% methanol in water at 1 mg/ml by RT-TLC analysis; format: physicochemical; conditions: buffer; in short: as §3
[22] = Lipophilicity of the compound using 75% methanol in water at 1 mg/ml by RT-TLC analysis; format: physicochemical; conditions: buffer; in short: as §3
[23] = Lipophilicity of the compound using 65% methanol in water at 1 mg/ml by RT-TLC analysis; format: physicochemical; conditions: buffer; in short: as §3
[24] = Lipophilicity of the compound at 1 mg/ml by RT-TLC analysis relative to 0% methanol; format: physicochemical; conditions: methanol/water
In short: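 Reversed-phase TLC used methanol–water mobile phases of 95–65% methanol. Compounds were applied from 1 mg/mL methanol solutions after 1 h chamber saturation, with UV detection. RM = log(1/Rf − 1) was calculated at each methanol level and extrapolated linearly (RM = RM0 + bC) to 0% methanol to give RM0.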

Rattus norvegicus [25] = assay: Neurotoxicity in Sprague-Dawley rat at 30 mg/kg, po after 4 hrs; format: toxicity, organism-based; conditions: in vivo
In short: (§4)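 Sprague-Dawley rats were given 30 mg/kg orally in 0.5% methylcellulose. Neurotoxicity was checked at 0.25, 0.5, 1.0, 2.0 and 4 h after dosing. Results are given as number of rats showing neurotoxicity/number tested.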

Rattus norvegicus [26] = assay: Neurotoxicity in Sprague-Dawley rat at 30 mg/kg, po after 2 hrs; format: toxicity, organism-based; conditions: in vivo; in short: as §4
Rattus norvegicus [27] = assay: Neurotoxicity in Sprague-Dawley rat at 30 mg/kg, po after 1 hr; format: toxicity, organism-based; conditions: in vivo; in short: as §4
Rattus norvegicus [28] = assay: Neurotoxicity in Sprague-Dawley rat at 30 mg/kg, po after 0.25 hrs; format: toxicity, organism-based; conditions: in vivo; in short: as §4
Rattus norvegicus [29] = assay: Neurotoxicity in Sprague-Dawley rat at 30 mg/kg, po after 0.5 hrs; format: toxicity, organism-based; conditions: in vivo; in short: as §4
Rattus norvegicus [30] = assay: Anticonvulsant activity in Sprague-Dawley rat assessed as protection against maximal electroshock-induced seizures at 30 mg/kg, po after 4 hrs; format: functional, organism-based
In short: (§5)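 Sprague-Dawley rats were given 30 mg/kg p.o. in 0.5% methylcellulose. Maximal electroshock was applied at 0.25, 0.5, 1.0, 2.0 and 4 h after dosing. Results are reported as number of rats protected / number tested.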

Rattus norvegicus [31] = assay: Anticonvulsant activity in Sprague-Dawley rat assessed as protection against maximal electroshock-induced seizures at 30 mg/kg, po after 2 hrs; format: functional, organism-based; in short: as §5
Rattus norvegicus [32] = assay: Anticonvulsant activity in Sprague-Dawley rat assessed as protection against maximal electroshock-induced seizures at 30 mg/kg, po after 1 hr; format: functional, organism-based; in short: as §5
Rattus norvegicus [33] = assay: Anticonvulsant activity in Sprague-Dawley rat assessed as protection against maximal electroshock-induced seizures at 30 mg/kg, po after 0.5 hrs; format: functional, organism-based; in short: as §5
Rattus norvegicus [34] = assay: Anticonvulsant activity in Sprague-Dawley rat assessed as protection against maximal electroshock-induced seizures at 30 mg/kg, po after 0.25 hrs; format: functional, organism-based; in short: as §5

Structure (SMILES)	Rm [19]	Rm [20]	Rm [21]	Rm [22]	Rm [23]	Activity (Mus musculus [1])	Activity (Mus musculus [2])	Activity (Mus musculus [3])	Activity (Mus musculus [4])	Activity (Mus musculus [5])	Activity (Mus musculus [6])	Activity (Mus musculus [7])	Activity (Mus musculus [8])	Activity (Mus musculus [9])	Activity (Mus musculus [10])	Activity (Mus musculus [11])	Activity (Mus musculus [12])	Activity (Mus musculus [13])	Activity (Mus musculus [14])	Activity (Mus musculus [15])	also measured
COC(=O)C(NC(=O)/C=C/c1ccccc1)C(C)C (racemic)	-0.52	-0.31	-0.03	0.05	0.58	Non-toxic	Non-toxic	inactive	Non-toxic	inactive	inactive	inactive	inactive	inactive	inactive	Active	inactive	inactive	inactive	inactive	Activity (Mus musculus [16]): Non-toxic; Activity (Mus musculus [17]): Non-toxic; Activity (Mus musculus [18]): Non-toxic; Rm [24]: 2.742
CCC(COC(C)=O)NC(=O)/C=C/c1ccccc1 (stereo not given)	-0.58	-0.43	-0.14	-0.05	0.29	Non-toxic	Non-toxic	inactive	Non-toxic	inactive	inactive	inactive	inactive	inactive	inactive	inactive	inactive	inactive	inactive	inactive	Rm [24]: 2.118
CC(=O)OCC(C)NC(=O)/C=C/c1ccccc1 (racemic)	-0.58	-0.48	-0.21	-0.07	0.19	Non-toxic	Non-toxic	inactive	Non-toxic	inactive	inactive	inactive	inactive	inactive	inactive	Active	inactive	Active	inactive	inactive	Activity (Rattus norvegicus [25]): Non-toxic; Activity (Rattus norvegicus [26]): Non-toxic; Activity (Rattus norvegicus [27]): Non-toxic; Activity (Rattus norvegicus [28]): Non-toxic; Activity (Rattus norvegicus [29]): Non-toxic; Activity (Rattus norvegicus [30]): inactive; Activity (Rattus norvegicus [31]): inactive; Activity (Rattus norvegicus [32]): inactive; Activity (Rattus norvegicus [33]): inactive; Activity (Rattus norvegicus [34]): inactive; Activity (Mus musculus [16]): Non-toxic; Activity (Mus musculus [17]): Non-toxic; Activity (Mus musculus [18]): Non-toxic; Rm [24]: 1.88

The next lines start with results.

Rm [19]	Rm [20]	Rm [21]	Rm [22]	Rm [23]	Structure (SMILES)	Activity (Mus musculus [1])	Activity (Mus musculus [2])	Activity (Mus musculus [3])	Activity (Mus musculus [4])	Activity (Mus musculus [5])	Activity (Mus musculus [6])	Activity (Mus musculus [7])	Activity (Mus musculus [8])	Activity (Mus musculus [9])	Activity (Mus musculus [10])	Activity (Mus musculus [11])	Activity (Mus musculus [12])	Activity (Mus musculus [13])	Activity (Mus musculus [14])	Activity (Mus musculus [15])	also measured
-0.69	-0.52	-0.27	-0.18	0.19	O=C(/C=C/c1ccccc1)NCCCCCO	Non-toxic	Non-toxic	inactive	Non-toxic	inactive	inactive	inactive	inactive	inactive	inactive	inactive	inactive	inactive	inactive	inactive	Activity (Mus musculus [16]): Non-toxic; Activity (Mus musculus [17]): Non-toxic; Activity (Mus musculus [18]): Non-toxic; Rm [24]: 1.983
-0.58	-0.48	-0.19	-0.1	0.25	CC(=O)OC(C)CNC(=O)/C=C/c1ccccc1 (racemic)	Non-toxic	Non-toxic	inactive	Non-toxic	Active	inactive	inactive	inactive	inactive	Active	Active	inactive	inactive	inactive	inactive	Activity (Rattus norvegicus [25]): Non-toxic; Activity (Rattus norvegicus [26]): Non-toxic; Activity (Rattus norvegicus [27]): Non-toxic; Activity (Rattus norvegicus [28]): Non-toxic; Activity (Rattus norvegicus [29]): Non-toxic; Activity (Rattus norvegicus [30]): inactive; Activity (Rattus norvegicus [31]): inactive; Activity (Rattus norvegicus [32]): inactive; Activity (Rattus norvegicus [33]): inactive; Activity (Rattus norvegicus [34]): inactive; Activity (Mus musculus [16]): Non-toxic; Activity (Mus musculus [17]): Non-toxic; Activity (Mus musculus [18]): Non-toxic; Rm [24]: 2.003
-0.63	-0.52	-0.33	-0.21	0.05	CC(=O)CNC(=O)/C=C/c1ccccc1	Non-toxic	Non-toxic	inactive	Non-toxic	inactive	inactive	inactive	inactive	inactive	inactive	Active	inactive	inactive	inactive	inactive	Activity (Mus musculus [16]): Non-toxic; Activity (Mus musculus [17]): Non-toxic; Activity (Mus musculus [18]): Non-toxic; Rm [24]: 1.478
-0.63	-0.5	-0.25	-0.14	0.29	CC(C)(CO)NC(=O)/C=C/c1ccccc1	Non-toxic	Non-toxic	inactive	Non-toxic	Active	inactive	inactive	inactive	inactive	inactive	Active	inactive	inactive	inactive	inactive	Activity (Mus musculus [16]): Non-toxic; Activity (Mus musculus [17]): Non-toxic; Activity (Mus musculus [18]): Non-toxic; Rm [24]: 2.151
